Assay results: ChEMBL document CHEMBL1137537, “Novel oxotremorine-related heterocyclic derivatives: Synthesis and in vitro pharmacology at the muscarinic receptor subtypes” (Bioorg Med Chem, 2007)

Tests used:
[1] = target: Muscarinic acetylcholine receptor M3 (Homo sapiens, UniProt P20309); test: Displacement of [3H]QNB from human muscarinic M3 receptor expressed in CHO cells; type: cell-based
[2] = Antagonist activity at muscarinic M1 receptor in electrically stimulated New Zealand rabbit vas deferens; type: functional, Oryctolagus cuniculus
Summary of the method: (§1)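 Antagonist mode: after 30 min incubation with test compound (10 nM–100 µM), concentration–response curve to full agonist (bethanechol or McN-A-343) repeated; pKB as molar concentration giving twofold EC50 shift, Furchgott's method; mean of 6-8 experiments.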

Cavia porcellus = species on record: Cavia porcellus; test: Intrinsic activity at muscarinic M2 receptor in electrically stimulated guinea-pig left atrium relative to benthanechol; type: tissue-based; conditions: Cardiac atrium
Summary of the method: (§2)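 Intrinsic activity as ratio of compound's maximal response to that of reference full agonist (McN-A-343 for vas deferens, bethanechol for atrium and ileum), from cumulative concentration–response curves; mean of 6-8 experiments.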

[3] = target: T1, Muscarinic acetylcholine receptor M2 (Homo sapiens, UniProt P08172); test: Displacement of [3H]QNB from human muscarinic M2 receptor expressed in CHO cells; type: cell-based
T1 sequence (P08172 whole entry): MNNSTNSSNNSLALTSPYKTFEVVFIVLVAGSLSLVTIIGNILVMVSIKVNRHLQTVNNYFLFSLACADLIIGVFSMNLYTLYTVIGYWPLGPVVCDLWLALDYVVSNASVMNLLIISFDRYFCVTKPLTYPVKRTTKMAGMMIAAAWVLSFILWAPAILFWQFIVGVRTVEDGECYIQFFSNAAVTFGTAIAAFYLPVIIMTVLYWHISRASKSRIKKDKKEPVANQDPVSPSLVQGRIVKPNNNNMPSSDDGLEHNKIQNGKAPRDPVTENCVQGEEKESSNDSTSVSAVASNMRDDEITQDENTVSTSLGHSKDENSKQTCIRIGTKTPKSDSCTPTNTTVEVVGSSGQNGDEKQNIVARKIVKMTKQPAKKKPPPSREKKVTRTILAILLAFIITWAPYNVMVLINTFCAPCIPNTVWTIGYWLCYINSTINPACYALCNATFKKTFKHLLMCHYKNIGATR
Summary of the method: (§3)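 Membranes (10-50 µg protein) from stable CHO lines expressing human m2-m5, competed against 180 pM [3H]QNB in 50 mM Tris-HCl pH 7.4 with 1% DMSO; 120 min at 25 °C to equilibrium; nonspecific binding with 0.5 µM atropine; GF-C filtration, scintillation counting; IC50 by logistic fit, Ki via Cheng–Prusoff using saturation-derived KD (5–2500 pM [3H]QNB).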

[4] = target: Muscarinic acetylcholine receptor M3 (Cavia porcellus) (UniProt Q8VH26); test: Antagonist activity at muscarinic M3 receptor in guinea-pig ileum; type: functional, tissue-based; summary of the method: as §1
Sequence of Muscarinic acetylcholine receptor M3 (Cavia porcellus) (Q8VH26 1-587): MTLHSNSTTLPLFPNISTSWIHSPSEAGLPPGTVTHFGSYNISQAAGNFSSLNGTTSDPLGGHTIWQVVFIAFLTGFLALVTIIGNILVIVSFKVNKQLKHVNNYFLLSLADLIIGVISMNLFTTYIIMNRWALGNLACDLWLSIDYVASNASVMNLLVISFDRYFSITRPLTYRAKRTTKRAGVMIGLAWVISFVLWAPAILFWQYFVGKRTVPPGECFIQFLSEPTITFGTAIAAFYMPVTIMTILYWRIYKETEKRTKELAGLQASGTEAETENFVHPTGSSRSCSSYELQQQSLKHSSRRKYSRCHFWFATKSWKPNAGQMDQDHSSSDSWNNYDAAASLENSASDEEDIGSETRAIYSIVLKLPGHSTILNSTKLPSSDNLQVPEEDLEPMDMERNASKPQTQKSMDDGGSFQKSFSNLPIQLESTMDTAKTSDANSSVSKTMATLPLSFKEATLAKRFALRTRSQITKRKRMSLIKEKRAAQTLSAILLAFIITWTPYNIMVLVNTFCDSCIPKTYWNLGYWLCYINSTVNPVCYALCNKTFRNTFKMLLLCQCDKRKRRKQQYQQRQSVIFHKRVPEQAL

[5] = target: T2, Muscarinic acetylcholine receptor M1 (Homo sapiens, UniProt P11229); test: biochemical; type: cell-based, CHO
T2 sequence (P11229 whole entry): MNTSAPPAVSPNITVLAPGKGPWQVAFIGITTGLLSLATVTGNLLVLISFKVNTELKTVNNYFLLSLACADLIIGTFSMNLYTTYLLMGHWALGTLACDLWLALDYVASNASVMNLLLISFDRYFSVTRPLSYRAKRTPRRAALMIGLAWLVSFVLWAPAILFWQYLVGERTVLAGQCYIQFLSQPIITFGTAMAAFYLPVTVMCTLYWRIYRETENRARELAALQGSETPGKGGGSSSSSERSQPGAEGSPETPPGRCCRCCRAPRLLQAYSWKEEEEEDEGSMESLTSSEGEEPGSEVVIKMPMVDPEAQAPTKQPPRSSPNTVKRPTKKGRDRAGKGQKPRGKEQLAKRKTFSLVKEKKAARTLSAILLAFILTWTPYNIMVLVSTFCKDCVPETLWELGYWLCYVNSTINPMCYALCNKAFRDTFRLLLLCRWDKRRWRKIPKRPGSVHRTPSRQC

[6] = target: T3, Muscarinic acetylcholine receptor M5 (Homo sapiens, UniProt P08912); test: Displacement of [3H]QNB from human muscarinic M5 receptor expressed in CHO cells; type: cell-based
T3 sequence (P08912 whole entry): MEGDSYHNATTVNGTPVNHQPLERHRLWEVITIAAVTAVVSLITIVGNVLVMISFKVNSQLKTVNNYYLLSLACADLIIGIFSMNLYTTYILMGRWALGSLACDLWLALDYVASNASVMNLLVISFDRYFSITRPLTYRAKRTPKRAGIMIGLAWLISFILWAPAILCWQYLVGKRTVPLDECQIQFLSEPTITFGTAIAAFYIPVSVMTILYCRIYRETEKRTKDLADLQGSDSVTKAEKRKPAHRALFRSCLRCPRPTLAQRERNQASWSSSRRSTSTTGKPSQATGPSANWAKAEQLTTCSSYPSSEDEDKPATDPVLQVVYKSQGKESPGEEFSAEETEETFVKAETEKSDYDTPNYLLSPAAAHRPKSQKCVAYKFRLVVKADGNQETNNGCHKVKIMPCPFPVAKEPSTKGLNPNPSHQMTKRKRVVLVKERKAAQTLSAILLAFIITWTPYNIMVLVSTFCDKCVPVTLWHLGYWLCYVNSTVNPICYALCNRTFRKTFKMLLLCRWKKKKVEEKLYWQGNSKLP

[7] = target: Muscarinic acetylcholine receptor M3 (Cavia porcellus) (UniProt Q8VH26); test: Intrinsic activity at muscarinic M3 receptor in guinea-pig ileum relative to benthanechol; type: tissue-based; summary of the method: as §2
[8] = Antagonist activity at muscarinic M2 receptor in electrically stimulated guinea-pig left atrium; type: functional, Cavia porcellus, Cardiac atrium; summary of the method: as §1
Oryctolagus cuniculus = species on record: Oryctolagus cuniculus; test: Intrinsic activity at muscarinic M1 receptor in electrically stimulated New Zealand rabbit vas deferens relative to McN-A-343; type: tissue-based; summary of the method: as §2
[9] = target: T4, Muscarinic acetylcholine receptor M4 (Homo sapiens, UniProt P08173); test: Displacement of [3H]QNB from human muscarinic M4 receptor expressed in CHO cells; type: cell-based; summary of the method: as §3
T4 sequence (P08173 whole entry): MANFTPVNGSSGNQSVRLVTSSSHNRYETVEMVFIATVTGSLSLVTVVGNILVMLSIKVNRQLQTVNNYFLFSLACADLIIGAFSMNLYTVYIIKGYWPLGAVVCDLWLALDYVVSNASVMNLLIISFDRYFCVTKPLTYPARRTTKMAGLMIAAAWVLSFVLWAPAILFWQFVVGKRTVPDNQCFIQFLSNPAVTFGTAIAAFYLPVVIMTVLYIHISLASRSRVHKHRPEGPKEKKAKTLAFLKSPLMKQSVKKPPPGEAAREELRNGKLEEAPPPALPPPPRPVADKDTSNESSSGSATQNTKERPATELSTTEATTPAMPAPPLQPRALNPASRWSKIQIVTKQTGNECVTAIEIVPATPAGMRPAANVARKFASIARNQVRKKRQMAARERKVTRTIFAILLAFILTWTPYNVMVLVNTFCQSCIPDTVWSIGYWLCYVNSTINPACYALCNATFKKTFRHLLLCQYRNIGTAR

Sequence of Muscarinic acetylcholine receptor M3 (P20309 whole entry): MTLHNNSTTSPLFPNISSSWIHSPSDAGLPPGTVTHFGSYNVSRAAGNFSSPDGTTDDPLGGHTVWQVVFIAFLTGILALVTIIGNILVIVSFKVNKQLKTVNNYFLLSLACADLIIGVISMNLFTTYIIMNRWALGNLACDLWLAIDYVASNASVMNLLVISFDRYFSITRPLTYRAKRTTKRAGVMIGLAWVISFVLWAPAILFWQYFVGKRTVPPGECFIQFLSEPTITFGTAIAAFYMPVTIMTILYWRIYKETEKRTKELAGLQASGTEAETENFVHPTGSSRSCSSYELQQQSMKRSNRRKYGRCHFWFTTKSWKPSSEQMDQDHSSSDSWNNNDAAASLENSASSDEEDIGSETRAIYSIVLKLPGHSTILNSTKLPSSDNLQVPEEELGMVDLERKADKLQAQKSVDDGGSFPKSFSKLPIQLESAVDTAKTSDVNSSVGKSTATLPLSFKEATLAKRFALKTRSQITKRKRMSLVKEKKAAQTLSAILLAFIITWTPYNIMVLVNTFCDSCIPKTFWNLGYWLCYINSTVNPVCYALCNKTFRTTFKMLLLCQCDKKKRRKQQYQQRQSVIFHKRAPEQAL

**Q.** With `C[N+]1(CC#CCOc2cc(-c3ccccc3)on2)CCCC1.[I-]` as the compound, how does the Ki [1] read?
**A.** The Ki was 1.45 µM.

**Q.** What about the pKb [2] of the same compound?
**A.** The pKb was 6.88.

**Q.** What about the Intrinsic activity (Cavia porcellus) of the same compound?
**A.** The Intrinsic activity was 0.

**Q.** And the Ki [3]?
**A.** The Ki was greater than 10 µM.

**Q.** What about the pKb [4] of the same compound?
**A.** The pKb was 5.53.

**Q.** And the Ki [5]?
**A.** The Ki was 3.38 µM.

**Q.** And the Ki [6]?
**A.** Its Ki is 1.84 µM.

**Q.** And the Intrinsic activity [7]?
**A.** Its Intrinsic activity is 0.

**Q.** And the pKb [8]?
**A.** Its pKb is 5.95.

**Q.** And the Intrinsic activity (Oryctolagus cuniculus)?
**A.** Its Intrinsic activity is 0.

**Q.** And the Ki [9]?
**A.** The Ki was 5.99 µM.
